In the library only some 2.7% were active in any assay of this set; here they are far more common.
MsrA act – activators of bovine methionine sulfoxide reductase A; AID 602163; activation, % at 10.6 µM; purified bovine MsrA, absorbance read-out; 0.3% of 360,000 active; in the data active = activation above about 7.5%;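 also: 0% = vehicle and 100% = reference activator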
MsrA inh – inhibits bovine methionine sulfoxide reductase A; purified bovine MsrA, absorbance read-out; inhibition, % at 15.5 µM; 0.75% of 360,000 active; AID 651718; in the data active = inhibition above about 4.5%;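 also: 0% = vehicle wells with enzyme and 100% = reference inhibitor wells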
sPLA2-III inh – Blocks human group III sPLA2 activity; QFRET BODIPY PC-A2 liposome hydrolysis, fluorescence; 0.56% of 370,000 active; AID 743126; inhibition, % at 12.2 µM;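 active = inhibition above mean plus 3 SD of compounds lying within the high and low control bounds, cut at about 19% in these data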;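 also: 0% = median of test compound wells and 100% = no enzyme DMSO wells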
Target sequence (Q9NZ20 whole entry, looked up): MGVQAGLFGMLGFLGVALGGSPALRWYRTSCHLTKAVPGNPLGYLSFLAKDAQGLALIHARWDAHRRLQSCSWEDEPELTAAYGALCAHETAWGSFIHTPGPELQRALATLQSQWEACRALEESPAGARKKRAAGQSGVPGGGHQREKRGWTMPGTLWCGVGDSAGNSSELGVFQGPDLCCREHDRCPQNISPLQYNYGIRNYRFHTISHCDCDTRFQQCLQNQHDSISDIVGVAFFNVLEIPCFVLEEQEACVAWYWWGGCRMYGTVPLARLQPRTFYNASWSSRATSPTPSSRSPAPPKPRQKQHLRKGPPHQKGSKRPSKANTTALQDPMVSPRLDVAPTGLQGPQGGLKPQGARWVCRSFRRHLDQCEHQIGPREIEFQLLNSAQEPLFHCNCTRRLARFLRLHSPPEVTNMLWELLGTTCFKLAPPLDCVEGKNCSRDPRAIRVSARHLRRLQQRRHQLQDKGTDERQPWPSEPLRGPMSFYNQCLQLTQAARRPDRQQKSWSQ
ARFGAP1 inhibitor – inhibits rat ARF GTPase activating protein 1; Q62848; Arfgap1-stimulated ARF1 GTP hydrolysis, GDP FP detection; 0.26% of 360,000 active; inhibition, % at 16.5 µM;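 active = inhibition above a per-plate limit, mean inhibition of low control wells plus 3 SD, cut at about 25% in these data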;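 also: 0% = DMSO wells with enzyme and 100% = wells lacking Arfgap1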
Target sequence (Q62848 1-136 limits assumed): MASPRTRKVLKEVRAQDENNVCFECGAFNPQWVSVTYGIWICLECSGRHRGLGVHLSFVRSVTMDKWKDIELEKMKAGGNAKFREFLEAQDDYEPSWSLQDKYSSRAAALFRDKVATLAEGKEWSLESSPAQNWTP
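Material: rat Arfgap1 catalytic domain, aa 1-136; also added: human ARF1(Δ1-17)-GTP substrate; compound dosing: one concentration, 16.5 µM, DMSO 1.26%; incubation: GTP hydrolysis reaction 2 h at 25 °C; measured by: Tracer-displacement fluorescence polarization with EDTA stop, 620/688 nm; evaluation: % inhibition from polarization; repeats: one replicate per compound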
ASAP1 GAP inh – ASAP1 ArfGAP inhibition; Q9ULH1; ASAP1-stimulated ARF1 GTP hydrolysis, GDP FP detection; inhibition, % at 16.5 µM; 0.19% of 360,000 active; in the data active = inhibition above about 25%;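 also: 0% = vehicle with enzyme and substrate and 100% = no enzyme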
Rev-erbA mod – modulates human Rev-erb alpha binding to DNA | AID 1259318 | P20393 | Rev-erbα–FITC-DNA binding, fluorescence polarization, 90 min | 0.79% of 370,000 active | activity, % at 10 µM;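 active = activity above about 14%, limit read from the data; passing the limit was not always enough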;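 also: 0% = DMSO wells with 35 nM protein and 100% = DMSO wells with 750 nM protein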
sPLA2 confirm – human GIII-sPLA2 inhibition, confirmation | 34% of 2,000 active | AID 743280 | inhibition, % at 12.2 µM | shares compounds with sPLA2-III inh | recombinant hGIII-sPLA2, BODIPY PC-A2 QFRET fluorescence;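 active = mean inhibition across triplicates above the hit cutoff set in the earlier primary screen, cut at about 19% in these data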;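 also: 0% = enzyme with DMSO and 100% = DMSO wells lacking enzyme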
535nm interf – 535nm fluorescence interference, HGIII-sPLA2 counter-screen | AID 743282 | inhibition, % at 12.2 µM | BODIPY FL product fluorescence interference, QFRET | shares compounds with sPLA2-III inh | 8.5% of 2,000 active;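 active = average inhibition above the solvent-only control mean plus 3 SD, cut at about 6% in these data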;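 also: 0% = DMSO with substrate plus product and 100% = DMSO with substrate alone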
535nm interf DR – counter-screen for HGIII-sPLA2 inhibitors: 535nm fluorescence interference, dose response. shares compounds with sPLA2-III inh. BODIPY FL product fluorescence interference, cell-free. IC50, µM. 240 tested, under 10 active;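 active = IC50 at or below 10 µM; inactive = IC50 above 10 µM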
Numbers without * were called inactive; . = no result given; ! = not confirmed by another sample.

SMILES	MsrA act	MsrA inh	sPLA2-III inh	ARFGAP1 inhibitor	ASAP1 GAP inh	Rev-erbA mod	sPLA2 confirm	535nm interf	others
CN(C(=O)c1cn(C)c2ccccc12)c1ccc(Oc2cccnc2)cc1	.	0.1	-1.4	6.3	-10.9	2.1	.	.
CC(N)(Cc1ccc(O)c(O)c1)C(=O)O (stereo not drawn)	.	.	.	.	.	-32.7	.	.
O=C(Nc1nc(-c2ccccn2)cs1)c1ncc(Cl)c(Cl)c1Cl	-1.0	-0.1	26.8*	-0.2	-12.0	2.9	21.2*	0.6
CCOc1cc(OCC)cc(C(=O)N2CCC[C@@H]2C(=O)N2CCC[C@@H]2C(=O)NCc2cccc(OC)c2)c1	.	0.0	3.9	-2.0	-0.8	-5.1	.	.
N#Cc1c(-c2cccc(Cl)c2)[nH]c(=S)[nH]c1=O	5.0	3.3	7.0	11.0	-3.8	-1.4	.	.
CC(C)Oc1ccc(C(=O)Nc2ccc(N(C)C)cc2)cc1	0.0	0.0	19.4*	1.0	-4.9	2.1	15.3	-5.6
O=C(CCc1ccccc1-c1ccccc1CCNC(=O)c1ccccc1)NCc1ccccc1	.	.	2.7	.	.	9.5	.	.
N.N.O=C(O)C1(C(=O)O)CCC1.[Pt+2]	.	.	.	.	.	7.1	.	.
COc1ccc(-c2cc(-c3nnc(SCC(=O)NC4CCCCC4)n3N)[nH]n2)cc1	.	.	1.7	.	.	-3.8	.	.
CCOC1(C)OCC(=O)[C@]2(CCC3C4CCC5=CC(=O)C=CC5(C)C4C(=O)CC32C)O1 (stereo partly drawn)	-2.5	0.6	19.4*	-1.2	5.4	7.5	0.2	-15.3
O=C(Nc1nc(-c2ccccn2)cs1)c1ccc(Cl)s1	1.0	-0.8	27.4*	1.6	-0.9	8.7	24.3*	-2.7
Cc1ccc(O)c(N=Cc2cc(Cc3ccccc3)cc([N+](=O)[O-])c2O)c1	-4.8	1.7	25.1*	-17.6	1.6	0.5	22.7*	7.8*
OC(CCN1CCC2CCC(C2)C1)c1ccc(Br)cc1 (stereo not drawn)	-8.1	1.2	20.1*	-9.5	-2.7	-0.2	4.7	-17.3
COc1ccc(NC(=S)NNC(=O)C2CC2c2ccc(C)cc2)cc1 (stereo not drawn)	-2.8	0.0	21.4*	0.8	1.1	1.5	21.9*	-1.5
CCc1cccc(NC(=O)Cn2cc3c(n2)CCCC3)c1	6.5	0.6	-0.5	-0.7	0.8	5.7	.	.
Cc1onc(-c2ccccc2)c1-c1n[nH]c(=S)n1-c1ccccc1Cl	4.3	-0.3	19.3*	13.8	-0.9	-0.8	23.4*	-0.6
COc1ccc(NS(=O)(=O)c2ccc3ccccc3c2)c2ncccc12	-3.6	1.8	28.4*	9.8	-0.4	1.7	14.5	-1.2
COc1ccc(C2=Nc3ccccc3N(C(=O)c3ccc4ncccc4c3)C2C(=O)NC2CCCC2)cc1 (stereo not drawn)	.	3.0	-2.1	2.1	-1.1	-8.0	.	.
Fc1cccc(-c2n[nH]c(=S)n2-c2ccccc2)c1	-0.5	0.7	25.1*	-6.1	-8.8	8.1	18.0	1.1
COc1cc(-n2c(C)nc3cc(C(=O)N4CCCCC4)ccc32)cc(OC)c1OC	.	.	-6.1	.	.	-8.1	.	.
O=C(Cc1ccc(Nc2nc(=S)[nH]c3ccccc23)cc1)NC1CCCCC1	.	3.6	21.3*	5.3	2.8	-1.2	13.7	-0.5
Cc1ccn2c(Nc3ccccc3)c(-c3ccccn3)nc2c1	-6.2	1.0	20.4*	8.5	2.7	3.2	18.1	-28.0
O=C(O)CCCNC(=O)C(c1ccccc1)c1ccccc1	-4.0	0.1	20.9*!	1.2	3.8	-2.8	-2.0	-6.4
COC(=O)C/C=C/[C@@H](C)[C@H](NC(=O)OCC(Cl)(Cl)Cl)c1ccc(-c2ccccc2)cc1	.	.	-12.1	.	.	-3.8	.	.
Clc1cccc(Cl)c1CSc1nnc2ccccn12	-1.9	0.2	19.2*	1.6	0.5	0.9	0.7	-1.1
SMILES	MsrA act	MsrA inh	sPLA2-III inh	ARFGAP1 inhibitor	ASAP1 GAP inh	Rev-erbA mod	sPLA2 confirm	535nm interf	others
N[C@@H]1[C@@H](O)[C@H](O)[C@@H](CO)O[C@H]1O	.	.	.	.	.	3.7	.	.
NC(=S)N/N=C/c1c(O)ccc2ccccc12	-10.5	2.6	35.1*	4.1	-7.0	2.5	21.1*	-0.5
O=C(NC(=S)NNC(=O)c1ccccc1O)c1cccc([N+](=O)[O-])c1	0.8	1.2	41.3*	-8.5	11.2	7.3	27.1*	5.1
COc1ccccc1NC1=C(N2CCCCC2)C(=O)c2ccccc2C1=O	1.5	.	.	.	.	.	.	.
S=C(Nc1ccccc1Oc1ccccc1)Nc1cccc(Cl)c1Cl	-1.6	0.2	21.6*	0.5	5.1	2.3	30.1*	6.7*
O=C(NNC(=S)Nc1ccc(Br)cc1)c1cccnc1	-0.9	2.0	19.3*	7.9	-2.2	-3.4	30.6*	-1.1	535nm interf DR=>122
S=c1[nH]nc(Cc2ccc(Cl)cc2)o1	5.2	1.5	22.4*	7.1	12.7	1.8	7.9	-6.3
COC(=O)N/N=C/c1cc(N=Nc2ccccc2Cl)ccc1O	-4.5	0.4	-1.7	3.1	6.3	-2.5	.	.
O=C(c1cc(O)c(O)c([N+](=O)[O-])c1)c1ccccc1F	-11.1	3.1	28.6*	0.7	-4.5	-6.7	15.1	2.9
Cc1ccc(C=Nn2c(-c3n[nH]c4c3CCC4)n[nH]c2=S)o1	.	.	20.6*	.	.	-1.7	16.3	-0.5
CCOc1ccccc1N(CC(=O)Nc1ccc(S(=O)(=O)N2CCOCC2)cc1)S(=O)(=O)c1ccc(Cl)cc1	-8.6	0.1	23.4*	10.7	-6.7	4.0	-5.1	-3.7
CCOC(=O)c1cccc(-c2cc(C(C)=O)c3n(c2=O)CCC3)c1	.	.	2.6	.	.	3.5	.	.
COc1cc(OC)cc(-c2nn[nH]n2)c1	-5.4	0.1	20.1*	-7.5	1.0	1.6	-2.3	-0.4
COc1cc([N+](=O)[O-])c(C(=O)N2CCOCC2)c([N+](=O)[O-])c1	-2.5	0.7	20.4*	15.6	-2.5	-1.0	5.1	-0.2
CNc1oc(-c2cccs2)nc1C#N	-19.1	3.8	6.7	16.1	1.9	2.4	.	.
CC(C)c1nc2c(c(=O)c3ccccc3n2C)c(=O)n1-c1ccc(F)cc1	-4.3	0.4	23.8*	14.3	-4.4	0.5	1.2	-15.6
Cc1ccc2nc(-c3cc(N)cc(N)c3)oc2c1	0.1	0.7	23.2*	14.7	-4.4	5.8	36.2*	-2.4	535nm interf DR=>122
CC(C)[C@@H]1NC(=O)[C@H]2C[C@@]3(c4ccccc4)c4ccccc4N[C@H]3N2C1=O	.	.	9.2	.	.	-2.7	.	.

Bioassay records from PubChem BioAssay.
